Results: ChEMBL document CHEMBL3864188, “Polyamine Conjugation as a Promising Strategy To Target Amyloid Aggregation in the Framework of Alzheimer's Disease” (ACS Med Chem Lett, 2016)
Values belong to the molecule of their own block, whether it stands above or below them. The source made the active and inactive calls. No cut-off for these calls is given here.

Tests used:
[1] = target: Amyloid-beta precursor protein (Homo sapiens) (UniProt P05067); test: Inhibition of amyloid beta (1 to 42) (unknown origin) self-aggregation at 10 uM after 24 hrs by ESI-IT-MS analysis
Chain of Amyloid-beta precursor protein (Homo sapiens) (P05067 whole entry): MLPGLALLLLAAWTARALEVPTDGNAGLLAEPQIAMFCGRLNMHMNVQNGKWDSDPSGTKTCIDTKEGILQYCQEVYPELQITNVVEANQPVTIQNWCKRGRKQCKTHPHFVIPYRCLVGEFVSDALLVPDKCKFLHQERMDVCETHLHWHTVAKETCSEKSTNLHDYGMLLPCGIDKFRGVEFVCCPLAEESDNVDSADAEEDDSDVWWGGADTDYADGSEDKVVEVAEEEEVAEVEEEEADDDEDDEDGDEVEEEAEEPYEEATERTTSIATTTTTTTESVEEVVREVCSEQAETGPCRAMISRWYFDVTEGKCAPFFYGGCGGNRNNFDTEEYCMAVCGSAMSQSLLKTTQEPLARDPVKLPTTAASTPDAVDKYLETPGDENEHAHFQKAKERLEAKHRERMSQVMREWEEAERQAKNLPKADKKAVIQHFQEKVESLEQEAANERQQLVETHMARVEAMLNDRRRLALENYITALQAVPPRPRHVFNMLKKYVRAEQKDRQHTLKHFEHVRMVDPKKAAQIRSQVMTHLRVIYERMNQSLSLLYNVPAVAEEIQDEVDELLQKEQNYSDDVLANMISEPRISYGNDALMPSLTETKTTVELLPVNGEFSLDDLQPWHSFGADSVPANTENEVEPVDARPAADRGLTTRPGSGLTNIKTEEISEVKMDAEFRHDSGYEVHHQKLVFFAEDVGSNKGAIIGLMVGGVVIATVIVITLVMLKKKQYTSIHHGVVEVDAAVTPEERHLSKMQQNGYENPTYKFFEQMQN
In short: (§1)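 Aβ42 incubated 24 h at 30 °C with or without inhibitor; monomer (Aβ42m) and oxidized monomer (Aβ42m Ox) quantified by mass spectrometry with reserpine as internal standard. Residual monomer expressed versus t0 control; oxidized monomer expressed as fold over 24 h control. Test levels 2, 10 and 50 μM.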

T67 [2] = test: Pro-oxidant activity in human T67 cells assessed as induction of mitochondrial ROS generation after 4 hrs by MitoSOX Red probe based fluorescence assay; assay type: functional, cell-based
In short: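 T67 cells treated 4 h with compound at 1–10 μM; mitochondrial superoxide read by MitoSOX Red fluorescence. Antimycin A (10 μM) as positive control. n = 8; one-way ANOVA with Dunnett's test versus untreated control.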

T67 [3] = test: Antioxidant activity in human T67 cells assessed as decrease in TBHP-induced ROS generation at 10 uM pretreated for 4 hrs followed by TBPH addition for 30 mins by DCFDA dye based fluorescence assay; assay type: functional, cell-based
[4] = target: Amyloid-beta precursor protein (Homo sapiens) (UniProt P05067); test: Inhibition of amyloid beta (1 to 42) (unknown origin) self-aggregation assessed as residual amyloid beta 42 monomer level at 10 uM after 24 hrs by ESI-IT-MS analysis; in short: as §1
[5] = target: Amyloid-beta precursor protein (Homo sapiens) (UniProt P05067); test: Inhibition of amyloid beta (1 to 42) (unknown origin) self-aggregation assessed as residual amyloid beta 42 monomer level at 2 uM after 24 hrs by ESI-IT-MS analysis; in short: as §1
[6] = target: Amyloid-beta precursor protein (Homo sapiens) (UniProt P05067); test: Inhibition of amyloid beta (1 to 42) (unknown origin) self-aggregation at 2 uM after 24 hrs by ESI-IT-MS analysis; in short: as §1
[7] = target: Amyloid-beta precursor protein (Homo sapiens) (UniProt P05067); test: Inhibition of amyloid beta (1 to 42) (unknown origin) self-aggregation assessed as increase in oxidized amyloid beta 42 monomer level at 50 uM after 24 hrs by ESI-IT-MS analysis relative to control; in short: as §1
[8] = target: Amyloid-beta precursor protein (Homo sapiens) (UniProt P05067); test: Inhibition of amyloid beta (1 to 42) (unknown origin) self-aggregation assessed as increase in oxidized amyloid beta 42 monomer level at 2 uM after 24 hrs by ESI-IT-MS analysis relative to control; in short: as §1
[9] = target: Amyloid-beta precursor protein (Homo sapiens) (UniProt P05067); test: Inhibition of amyloid beta (1 to 42) (unknown origin) self-aggregation assessed as increase in oxidized amyloid beta 42 monomer level at 10 uM after 24 hrs by ESI-IT-MS analysis relative to control; in short: as §1
Rattus norvegicus = species: Rattus norvegicus; test: Neurotoxicity in rat mixed cortical neurons assessed as neuronal cell death up to 50 uM after 48 hrs by trypan blue dye based phase contrast microscopic analysis; assay type: toxicity, organism-based; details: cortical neurone
In short: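 Mixed rat cortical cell cultures exposed to compound at 0.25−50 μM for 48 h; dead neurons stained with Trypan blue and counted microscopically to quantify neuronal damage.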

[10] = target: Amyloid-beta precursor protein (Homo sapiens) (UniProt P05067); test: Neuroprotective activity against amyloid beta (1 to 42) (unknown origin)-induced neuronal cell death in rat mixed cortical neurons assessed as number of dead neurons at 5 uM incubated for 72 hrs by trypan blue dye based phase contrast microscopic analysis (reference value: 71.7 +/- 3.1)
In short: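 100 μM Aβ42 preincubated 72 h alone or with 5-fold molar excess of inhibitor, then added to rat mixed cortical cultures for a further 72 h (final inhibitor 5 μM). Dead neurons stained with Trypan blue, counted in three random microscopic fields/well; means ± SEM of nine determinations.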

neuronal = test: Neuroprotective activity against human amyloid beta (1 to 42)-induced neuronal cell death in rat mixed cortical neurons assessed as decrease in number of dead neurons up to 25 uM incubated for 72 hrs by trypan blue dye based phase contrast microscopic analysis
In short: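 Rat mixed cortical cultures exposed to Aβ42 oligomers preformed by 72 h incubation, with compound added separately; 72 h exposure. Trypan blue–stained dead neurons counted in three random fields/well; means ± SEM of nine determinations.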

[11] = target: Amyloid-beta precursor protein (Homo sapiens) (UniProt P05067); test: Inhibition of amyloid beta (1 to 42) (unknown origin) self-aggregation assessed as increase in oxidized amyloid beta 42 monomer level after 24 hrs by ESI-IT-MS analysis; in short: as §1
[12] = target: Amyloid-beta precursor protein (Homo sapiens) (UniProt P05067); test: Inhibition of amyloid beta (1 to 42) (unknown origin) self-aggregation assessed as residual amyloid beta 42 monomer level at 50 uM after 24 hrs by ESI-IT-MS analysis; in short: as §1
[13] = target: Amyloid-beta precursor protein (Homo sapiens) (UniProt P05067); test: Inhibition of amyloid beta (1 to 42) (unknown origin) self-aggregation at 50 uM after 24 hrs by ESI-IT-MS analysis; in short: as §1

inhibition [1]: < 10%
SMILES: NCCCNCCCCNCCCNC(=O)CCC(=O)N1C/C(=C\c2ccc(O)cc2)C(=O)/C(=C/c2ccc(O)cc2)C1
Activity (T67 [2]): Dose-dependent effect

inhibition [1]: < 10%
SMILES: COc1cc(/C=C2\CN(C(=O)CCC(=O)NCCCNCCCCNCCCN)C/C(=C\c3ccc(O)c(OC)c3)C2=O)ccc1O
Activity (T67 [3]): Active

inhibition [1]: < 10%
SMILES: COc1ccc(/C=C2/CN(C(=O)CCC(=O)NCCCNCCCCNCCCN)C/C(=C\c3ccc(OC)c(OC)c3)C2=O)cc1OC

inhibition [1]: < 10%
SMILES: NCCCNCCCCNCCCNC(=O)CCC(=O)N1C/C(=C/c2cccc(O)c2)C(=O)/C(=C/c2cccc(O)c2)C1

inhibition [1]: < 10%
SMILES: NCCCNCCCCNCCCNC(=O)CCC(=O)N1C/C(=C\c2ccccc2)C(=O)/C(=C/c2ccccc2)C1

SMILES: NCCCNCCCCNCCCNC(=O)CCC(=O)N1C/C(=C/c2ccc(O)c(O)c2)C(=O)/C(=C/c2ccc(O)c(O)c2)C1.O=C(O)C(F)(F)F
Activity [4]: 53%
Activity [5]: 27%
inhibition [6]: 12%
fold change (FC) [7]: 2.79
fold change (FC) [8]: 1.46
fold change (FC) [9]: 2.14
Activity (T67 [2]): Dose-dependent effect
Activity (Rattus norvegicus): Non-Toxic
Activity [10]: 46.5
Activity (neuronal): Active
inhibition [11]: Dose-dependent effect

SMILES: Cl.O=C1/C(=C/c2ccc(O)c(O)c2)CNC/C1=C\c1ccc(O)c(O)c1
Activity [4]: 20.5%
Activity [12]: 61.9%
inhibition [13]: 54.1%
fold change (FC) [7]: 2.56
Activity (Rattus norvegicus): Non-Toxic
inhibition [11]: Dose-dependent effect
